Measured values as given in ChEMBL document CHEMBL1143104, “Identification and characterization of pyrrolidine diastereoisomers as potent functional agonists and antagonists of the human melanocortin-4 receptor” (Bioorg Med Chem Lett, 2008).
The source made the active and inactive calls. The rule behind the calls is not given here.

Columns and labels:
Melanocortin receptor 4 [1] = molecular target: T1, Melanocortin receptor 4 (Homo sapiens, UniProt P32245); test: Displacement of [125I]NDP-MSH from human MC4 receptor expressed in HEK293 cells; assay type: cell-based
Procedure, shortened: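 HEK293 cells expressing human MC4R, radioligand competition binding with [125I]-NDP-MSH. Ki values are the average of two or more independent measurements.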

Melanocortin receptor 4 [2] = molecular target: T1, Melanocortin receptor 4; test: Intrinsic activity at human MC4 receptor expressed in CHO cells assessed as accumulation of cAMP production relative to alphaMSH; assay type: functional, cell-based
Procedure, shortened: (§1)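 CHO cells transfected with human MC4R were stimulated by compound and accumulated cAMP was measured by ELISA. Intrinsic activity is expressed relative to α-MSH. Representative experiments were run 2–8 times.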

Melanocortin receptor 4 [3] = molecular target: T1, Melanocortin receptor 4; test: Antagonist activity at human MC4 receptor expressed in CHO cells assessed as inhibition of alpha-MSH-stimulated cAMP production; assay type: functional, cell-based
Procedure, shortened: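 CHO cells transfected with human MC4R were tested for dose-dependent inhibition of α-MSH-stimulated cAMP accumulation, measured by ELISA. IC50 was derived. Representative experiments were run 2–8 times.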

Melanocortin receptor 4 [4] = molecular target: T1, Melanocortin receptor 4; test: Agonist activity at human MC4 receptor expressed in CHO cells assessed as accumulation of cAMP production; assay type: functional, cell-based; procedure, shortened: as §1
Melanocortin receptor 3 = Melanocortin receptor 3 (Homo sapiens, UniProt P41968); test: Binding affinity to MC3R
[5] = Apparent permeability across human Caco-2 cells from apical to basolateral side; assay type: ADME, cell-based
Procedure, shortened: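 Caco-2 monolayer permeability, apical-to-basolateral Papp in nm/s. The (b to a)/(a to b) ratio was also determined as an efflux measure.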

Melanocortin receptor 5 = Melanocortin receptor 5 (Homo sapiens, UniProt P33032); test: Binding affinity to MC5R
[6] = Half life in rat at 2.5 mg/kg, iv; assay type: ADME, organism-based; design: dose 2.5 mg/kg, route intravenous; settings: in vivo
Procedure, shortened: (§2)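 Rat pharmacokinetics: single 2.5 mg/kg iv injection and separately 10 mg/kg oral gavage. Plasma CL, Vd, t1/2, AUC, Cmax, Tmax and oral bioavailability were derived. Whole-brain concentration was measured at 1 and 4 h after oral dosing and expressed as a brain/plasma ratio. Values are the average of three animals.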

[7] = Tmax in rat at 10 mg/kg, po; assay type: ADME, organism-based; design: dose 10 mg/kg, route oral; settings: in vivo; procedure, shortened: as §2
Caco-2 = test: Ratio of permeability across human Caco-2 cells from basolateral to apical side to apical to basolateral side; assay type: ADME, cell-based
[8] = Ratio of drug level in brain to plasma in rat at 10 mg/kg, po after 4 hrs; assay type: ADME, organism-based; design: dose 10 mg/kg, route oral; settings: read-out: BPR; procedure, shortened: as §2
[9] = AUC in rat at 10 mg/kg, po; assay type: ADME, organism-based; design: dose 10 mg/kg, route oral; settings: plasma; procedure, shortened: as §2
[10] = Volume of distribution in rat in rat at 2.5 mg/kg, iv; assay type: ADME, organism-based; design: dose 2.5 mg/kg, route intravenous; settings: in vivo; procedure, shortened: as §2
[11] = AUC in rat at 2.5 mg/kg, iv; assay type: ADME, organism-based; design: dose 2.5 mg/kg, route intravenous; settings: plasma; procedure, shortened: as §2
[12] = Cmax in rat at 10 mg/kg, po; assay type: ADME, organism-based; design: dose 10 mg/kg, route oral; settings: in vivo; procedure, shortened: as §2
[13] = Distribution coefficient, log D by shake flask method; assay type: physicochemical; settings: octanol/water
Procedure, shortened: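 log D was measured by the shake-flask method.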

[14] = Drug level in rat brain at 10 mg/kg, po after 4 hrs; assay type: ADME, organism-based; design: dose 10 mg/kg, route oral; settings: read-out: Drug uptake; procedure, shortened: as §2
[15] = Clearance in rat at 2.5 mg/kg, iv; assay type: ADME, organism-based; design: dose 2.5 mg/kg, route intravenous; settings: in vivo; procedure, shortened: as §2
[16] = Ratio of drug level in brain to plasma in po dosed DIO rat after 7 days; assay type: ADME, organism-based; settings: read-out: BPR
Procedure, shortened: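 Chronic study in DIO rats given 3, 10 or 30 mg/kg orally once daily. A satellite group was sampled on day 1 and day 7 for plasma concentration-time profiles and brain/plasma ratio.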

[17] = Bioavailability in rat at 10 mg/kg, po; assay type: ADME, organism-based; settings: in vivo; procedure, shortened: as §2
Rattus norvegicus [18] = test: Increase in fat loss in po dosed DIO rat after 7 days; assay type: functional, organism-based
Procedure, shortened: (§3)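 Male DIO rats in separate groups were dosed orally once daily, 1 h before lights out, for 7 days with vehicle, fenfluramine, or 3, 10 or 30 mg/kg compound. Food intake (corrected for spillage) and body weight were recorded daily. After 7 days, body composition was measured by EchoMRI and fasting glucose by glucometer, each relative to baseline. Significance was set at p < 0.05.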

Rattus norvegicus [19] = test: Suppression of food intake in DIO rat at 30 mg/kg, po relative to control; assay type: functional, organism-based; design: dose 30 mg/kg; procedure, shortened: as §3
[20] = molecular target: Melanocyte-stimulating hormone receptor (Homo sapiens, UniProt Q01726); settings: 10 uM
Rattus norvegicus [21] = test: Effect on food intake in DIO rat assessed as inhibition of feeding at 3 mg/kg, po after 6 days; assay type: functional, organism-based; design: dose 3 mg/kg; procedure, shortened: as §3
Rattus norvegicus [22] = test: Decrease in fasting glucose level in DIO rat at 30 mg/kg, po after 7 days; assay type: functional, organism-based; design: dose 30 mg/kg; procedure, shortened: as §3
Rattus norvegicus [23] = test: Reduction of body weight in DIO rat at 30 mg/kg, po after 2 days; assay type: functional, organism-based; design: dose 30 mg/kg; procedure, shortened: as §3

T1 sequence (P32245 whole entry): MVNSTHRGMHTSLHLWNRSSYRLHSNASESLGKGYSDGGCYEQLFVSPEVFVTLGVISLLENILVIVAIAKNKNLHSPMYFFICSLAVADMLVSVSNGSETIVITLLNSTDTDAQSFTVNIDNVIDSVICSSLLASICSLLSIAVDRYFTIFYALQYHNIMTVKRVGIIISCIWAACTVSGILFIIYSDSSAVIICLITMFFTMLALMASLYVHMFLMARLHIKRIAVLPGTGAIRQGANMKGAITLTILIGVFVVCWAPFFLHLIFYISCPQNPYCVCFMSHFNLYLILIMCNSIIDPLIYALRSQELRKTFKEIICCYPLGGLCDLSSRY
Melanocyte-stimulating hormone receptor, sequence (Q01726 whole entry, looked up): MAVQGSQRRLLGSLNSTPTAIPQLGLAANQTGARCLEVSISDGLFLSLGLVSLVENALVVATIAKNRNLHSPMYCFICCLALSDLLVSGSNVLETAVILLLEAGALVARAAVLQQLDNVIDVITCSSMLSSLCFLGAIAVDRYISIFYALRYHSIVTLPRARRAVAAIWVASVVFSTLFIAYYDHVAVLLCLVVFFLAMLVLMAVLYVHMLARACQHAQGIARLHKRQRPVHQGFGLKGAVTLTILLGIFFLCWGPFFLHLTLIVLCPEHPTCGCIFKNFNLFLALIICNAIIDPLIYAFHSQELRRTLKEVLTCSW
Melanocortin receptor 5, sequence (P33032 whole entry): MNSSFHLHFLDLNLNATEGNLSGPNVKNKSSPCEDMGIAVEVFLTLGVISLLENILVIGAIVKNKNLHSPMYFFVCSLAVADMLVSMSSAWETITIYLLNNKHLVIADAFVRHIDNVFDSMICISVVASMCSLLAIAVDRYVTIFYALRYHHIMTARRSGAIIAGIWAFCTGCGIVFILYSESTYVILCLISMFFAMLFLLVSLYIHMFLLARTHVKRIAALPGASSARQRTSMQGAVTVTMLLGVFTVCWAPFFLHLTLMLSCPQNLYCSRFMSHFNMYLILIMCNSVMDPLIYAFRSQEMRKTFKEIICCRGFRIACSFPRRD
Melanocortin receptor 3, sequence (P41968 whole entry): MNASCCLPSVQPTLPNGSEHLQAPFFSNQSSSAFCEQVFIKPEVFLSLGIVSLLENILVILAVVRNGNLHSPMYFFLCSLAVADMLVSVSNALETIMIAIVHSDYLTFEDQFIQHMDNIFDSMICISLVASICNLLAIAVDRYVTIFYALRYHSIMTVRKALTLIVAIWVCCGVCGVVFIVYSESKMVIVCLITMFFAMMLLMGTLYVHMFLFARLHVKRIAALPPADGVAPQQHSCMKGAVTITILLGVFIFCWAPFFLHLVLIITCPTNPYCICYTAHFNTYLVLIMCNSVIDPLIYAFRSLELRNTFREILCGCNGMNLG

| SMILES | Ki (Melanocortin receptor 4 [1]) [nM] | Intrinsic activity (Melanocortin receptor 4 [2]) [%] | EC50 (Melanocortin receptor 4 [4]) [nM] | further results |
| --- | --- | --- | --- | --- |
| CC(C)[C@H](NC(=O)CCN(C)C)c1cccc(F)c1N1CCN(C(=O)[C@@H]2CN(C(C)C)C[C@H]2c2cccc(F)c2)CC1 | 560 | – | – | – |
| CC(C)[C@H](NC(=O)CCN(C)C)c1cccc(F)c1N1CCN(C(=O)[C@@H]2CN(C(C)C)C[C@H]2c2ccc(Cl)cc2Cl)CC1 | 7.5 | 24 | – | IC50 (Melanocortin receptor 4 [3]): 560 nM |
| Cc1ccc(N2CCN(C(=O)[C@@H]3CN(C4CCOCC4)C[C@H]3c3ccc(Cl)cc3)CC2)c([C@@H](NC(=O)CCN)C(C)C)c1 | 2.2 | 107 | 6 | – |
| CC(C)[C@H](NC(=O)CCN(C)C)c1cccc(F)c1N1CCN(C(=O)[C@@H]2CN(C(C)C)C[C@H]2c2ccoc2)CC1 | 850 | – | – | – |
| Cc1ccc(N2CCN(C(=O)[C@@H]3CN(C4CCOCC4)C[C@H]3c3ccc(Cl)cc3)CC2)c([C@@H](NC(=O)CCN(C)C)C(C)C)c1 (stereo in doubt; 13b-1) [listing 1 of 2 here] | 1 | – | 3.8 | Ki (Melanocortin receptor 3): 260 nM; Papp A→B [5]: 0.16 ×10⁻⁶ cm/s; Ki (Melanocortin receptor 5): 800 nM; half-life [6]: 7.1 h; Tmax [7]: 2.7 h; Ratio (Caco-2): 23; Kp at 4 h [8]: 3; AUC [9]: 114 ng·h/mL; Vd [10]: 80 L/kg; AUC [11]: 307 ng·h/mL; Cmax [12]: 14 ng/mL; logD [13]: 2.6; concentration at 4 h [14]: 19 ng/g; clearance [15]: 129 mL/min/kg; Kp at 168 h [16]: > 10; bioavailability [17]: 10% |
| Cc1ccc(N2CCN(C(=O)[C@@H]3CN(C4CCOCC4)C[C@H]3c3ccc(Cl)cc3)CC2)c([C@@H](NC(=O)CCN(C)C)C(C)C)c1 (stereo in doubt; 13b-1) [listing 2 of 2 here] | – | 122 | – | Activity (Rattus norvegicus [18]): Active; Activity (Rattus norvegicus [19]): Active; inhibition [20]: 38%; Activity (Rattus norvegicus [21]): Active; Activity (Rattus norvegicus [22]): Active; Activity (Rattus norvegicus [23]): Active |
| Cc1ccc(N2CCN(C(=O)[C@@H]3CN(C4CCOCC4)C[C@H]3c3ccc(Cl)cc3)CC2)c([C@H](C(C)C)N(C)C)c1 | 5.3 | 35 | – | – |
| CCC(=O)N1C[C@@H](C(=O)N2CCN(c3ccc(C)cc3[C@@H](NC(=O)CCN(C)C)C(C)C)CC2)[C@H](c2ccc(Cl)cc2)C1 | 4.6 | 129 | 27 | – |
| CC(=O)N1C[C@@H](C(=O)N2CCN(c3ccc(C)cc3[C@@H](NC(=O)CCN(C)C)C(C)C)CC2)[C@H](c2ccc(Cl)cc2)C1 | 7.6 | 100 | 44 | – |
| Cc1ccc(N2CCN(C(=O)[C@@H]3CN(C4CCOCC4)C[C@H]3c3ccc(Cl)cc3)CC2)c([C@@H](NC(=O)[C@H](C)N)C(C)C)c1 | 1 | 38 | 5.2 | – |
| CC(C)[C@H](NC(=O)CCN(C)C)c1cccc(F)c1N1CCN(C(=O)[C@@H]2CN(C(C)C)C[C@H]2c2cc(F)cc(F)c2)CC1 | 7800 | – | – | – |
| Cc1ccc(N2CCN(C(=O)[C@@H]3CN(C4CCOCC4)C[C@H]3c3ccc(Cl)cc3)CC2)c([C@@H](NC(=O)CCN(C)C)C(C)C)c1 (stereo in doubt; 13b) | 1.4 | – | 10 | – |
| CC(C)[C@H](NC(=O)CCN(C)C)c1cccc(F)c1N1CCN(C(=O)[C@@H]2CN(C(C)C)C[C@H]2c2ccc(C(F)(F)F)c(F)c2)CC1 | 51 | 47 | 340 | – |
| Cc1ccc(N2CCN(C(=O)[C@@H]3CNC[C@H]3c3ccc(Cl)cc3)CC2)c([C@@H](NC(=O)CCN(C)C)C(C)C)c1 | 7.2 | 72 | 79 | – |
| Cc1ccc(N2CCN(C(=O)[C@@H]3CN(C4CCOCC4)C[C@H]3c3ccc(Cl)cc3)CC2)c([C@@H](N)C(C)C)c1 | 12 | 36 | – | – |
